Bioassay records (PubChem BioAssay)
RAD54 branch: inhibitors of human RAD54 branch migration | Q92698 | RAD54 Holliday junction branch migration, FAM/BHQ fluorescence | inhibition, % at 10.4 µM | 360,000 compounds, 0.14% hits | AID 602329;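 active = mean normalized replicate activity at least 40 and at least half of replicates scoring 40 or more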;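 note: 0% = median of neutral control wells and 100% = median of positive control wells; inhibitors cause a drop in the FAM fluorescence signal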
PAX8 reporter: inhibitors of PAX8 transcriptional activity in RMG-I cells | RMG-I TPO-luciferase reporter, SteadyGlo, 24 h | inhibition, % at 12.6 µM | 360,000 compounds, 1.2% hits | AID 652154;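 active = mean replicate inhibition at least 60% with every replicate also reaching 60%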;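 note: luciferase light reporting Pax8 driven TPO promoter activity; plate controls were median of neutral control wells for no effect and mitoxantrone controls for full effect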
FN deposition inh: fibronectin deposition inhibition; 350,000 compounds, 0.086% hits; AH1F fibroblasts, Alexa488-fibronectin deposition fluorescence, overnight; inhibition, % at 12.6 µM;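 active = mean inhibition across replicates of 30% or more, regardless of how many single replicates reach that level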;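 note: positive control wells lacked labelled fibronectin entirely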
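Material: AH1F fibroblast monolayer depositing Alexa488-labelled fibronectin into matrix / Amount: 10000 AH1F cells per well / Signal: fluorescence 485/525 nm / Medium: DMEM, 2% serum / Compound: single dose, pinned / Incubation: 1 h cell adhesion before compound, then overnight fibronectin incubation / Reagent: Alexa488-FN, 24 nM final / Read-out: inhibition of fibronectin deposition signal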
RAD52 anneal inh: blocks human RAD52 DNA annealing; P43351; inhibition, % at 18.7 µM; AID 651710; recombinant RAD52 DNA annealing, FRET fluorescence; 360,000 compounds, 0.46% hits;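 active = every replicate showing at least 50% inhibition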
Active calls of the source: *. An excerpt weighted towards active compounds, which were near 1.3% of everything screened.

`CC1CCCCN1S(=O)(=O)c1ccc(S(=O)(=O)N(Cc2ccccc2)Cc2ccco2)cc1` (centres undefined) gave RAD54 branch 7 and RAD52 anneal inh -31.
For COc1cccc2c1C(=O)C=C(C)C2=O the results were RAD54 branch -7, PAX8 reporter 28, FN deposition inh 8 and RAD52 anneal inh -16.
CNc1ccc(Br)cc(C(=O)/C=C/c2cc(OC)ccc2OC)c1=O was read as RAD54 branch -11 and PAX8 reporter 92*.
Screening Nc1[nH]nc2nc3ccccc3cc12 returned RAD54 branch -6, PAX8 reporter -9, FN deposition inh 7 and RAD52 anneal inh -20.
O=C1C=CCCN1S(=O)(=O)/C=C/c1ccccc1 was read as PAX8 reporter 89* and RAD52 anneal inh 14.
Screening N#Cc1nccnc1S(=O)(=O)c1cccs1 returned PAX8 reporter 102*, FN deposition inh 40* and RAD52 anneal inh -24.
`C[C@@H]1CCCCO[C@@H](CN(C)Cc2ccc3c(c2)OCO3)[C@H](C)CN([C@@H](C)CO)C(=O)c2cc(NS(=O)(=O)c3ccc(Cl)cc3)ccc2O1` gave RAD54 branch 1, PAX8 reporter 1, FN deposition inh -4 and RAD52 anneal inh 30.
`C[C@@H]1CN([C@@H](C)CO)C(=O)c2c(c3ccccc3n2C)-c2ccccc2CO[C@@H]1CN(C)C(=O)Nc1ccc(-c2ccccc2)cc1` gave PAX8 reporter 14, FN deposition inh -16 and RAD52 anneal inh 1.
For COc1ccc(C#Cc2ccc3c(c2)[C@H]2[C@H](CCN2C(=O)C2CCCC2)[C@@H](CO)N3)cc1 the results were PAX8 reporter -11, FN deposition inh -3 and RAD52 anneal inh 2.
Screening CCOc1ccc(NC(=O)c2cc(S(=O)(=O)N3CCOCC3)cs2)cc1 returned RAD54 branch -10, PAX8 reporter 4 and RAD52 anneal inh -2.
For COc1ccccc1S(=O)(=O)N(C)C[C@H]1Oc2cc(C#CCC3CCCC3)ccc2S(=O)(=O)N([C@@H](C)CO)C[C@@H]1C the results were RAD54 branch 6, PAX8 reporter 82*, FN deposition inh -2 and RAD52 anneal inh -12.
`Oc1ccc(C[C@H]2CN([C@@H](Cc3cccc(O)c3)CN3CCC[C@@H]3CN3C(=S)NC[C@@H]3Cc3ccccc3)C(=S)N2CC2CCCCC2)cc1` gave RAD54 branch -7, PAX8 reporter 75*, FN deposition inh -4 and RAD52 anneal inh -14.
For COc1ccc(CC(=O)NCCCc2ccccc2)cc1OC the results were RAD54 branch 2, PAX8 reporter 5, FN deposition inh -1 and RAD52 anneal inh -2.
`CCCN(C)C[C@H]1OCCCC[C@H](C)Oc2ccc(NS(=O)(=O)c3ccccc3)cc2C(=O)N([C@@H](C)CO)C[C@H]1C` gave RAD54 branch 3, PAX8 reporter 11, FN deposition inh 2 and RAD52 anneal inh 37.
For Nc1ccc(-c2nc3ccccc3[nH]2)cc1 the results were RAD54 branch 38, PAX8 reporter -83, FN deposition inh -11 and RAD52 anneal inh -30.
Cn1c(=O)c(C(=O)NNC(=O)c2ccc(Br)cc2)c(O)c2ccccc21 was read as RAD54 branch 1, PAX8 reporter 64*, FN deposition inh -3 and RAD52 anneal inh -9.
`Cc1ccc(S(=O)(=O)N2CCCC(C(=O)NCCCN3CCCCC3C)C2)cc1` (centres undefined) gave RAD54 branch 0 and RAD52 anneal inh -13.
For Cc1ccc(S(=O)(=O)Nc2ccc3c(c2)C(=O)N([C@H](C)CO)C[C@@H](C)[C@@H](CN(C)CC2CCCCC2)OCCCC[C@@H](C)O3)cc1 the results were RAD54 branch 2, PAX8 reporter 88* and RAD52 anneal inh 39.
For COc1ccc(NC(=O)C(Sc2nnc(-c3ccncc3)n2-c2ccccc2C)c2ccccc2)cc1Cl (centres undefined) the results were RAD54 branch -14, PAX8 reporter 115*, FN deposition inh -3 and RAD52 anneal inh -21.
COc1ccc(C(=O)/C=C/C(=O)N(CC(=O)NC2CCCCC2)Cc2ccccc2)c(O)c1 was read as PAX8 reporter inconclusive, FN deposition inh 7 and RAD52 anneal inh -14.
For Cc1cc(C)n2nc(C(=O)Nc3ccn(Cc4ccccc4C)n3)cc2n1 the results were RAD54 branch 4, PAX8 reporter -17, FN deposition inh -1 and RAD52 anneal inh -9.
O=C(C[C@@H]1C[C@@H]2c3cc(NC(=O)C4CCC4)ccc3O[C@@H]2[C@H](CO)O1)NCc1ccc(-c2ccccc2)cc1 was read as RAD54 branch -5, PAX8 reporter -21, FN deposition inh -16 and RAD52 anneal inh -12.
For C=CC[C@@H](CC(=O)N[C@@H](CO)Cc1ccccc1)C(=O)NCCOC(=O)[C@@H](CC=C)Cc1ccc(F)cc1 the results were RAD54 branch 3, PAX8 reporter 15, FN deposition inh -2 and RAD52 anneal inh -10.
For Cc1cccn2c(=O)c3cc(C(=O)NC4CCCC4)c(=N)n(CC4CCCO4)c3nc12 (centres undefined) the results were RAD54 branch 34, PAX8 reporter 11, FN deposition inh 5 and RAD52 anneal inh 15.
Screening CCOc1ccccc1NC(=O)c1nc(S(=O)(=O)Cc2cccc(C)c2)ncc1Cl returned RAD54 branch 3, PAX8 reporter 132*, FN deposition inh 5 and RAD52 anneal inh -26.
`CN(C)C(=O)c1ccc(-c2ccccc2[C@@H]2[C@@H](CO)N(C(=O)C3CCCC3)[C@H]2C#N)cc1` gave FN deposition inh -2 and RAD52 anneal inh 58*.
For COc1cc(/C=N/NS(=O)(=O)c2ccc3ccccc3c2)ccc1OCc1ccc(C(=O)O)cc1 the results were RAD54 branch -5, PAX8 reporter 84*, FN deposition inh 1 and RAD52 anneal inh -5.
For C=CCN1C(=O)C2C(C(=O)NCc3ccccc3)C3C=CC2(O3)C1C(=O)NC(C)(C)C (centres undefined) the results were RAD54 branch -2.
For CCOC1CCCC(n2cnc3c(=S)nc[nH]c32)O1 (centres undefined) the results were RAD54 branch 11, PAX8 reporter 83*, FN deposition inh -33 and RAD52 anneal inh -8.
COc1ccc(S(=O)(=O)Nc2cccc3c2O[C@@H](CN(C)Cc2ccncc2)[C@H](C)CN([C@H](C)CO)C3=O)cc1 was read as RAD54 branch 4, PAX8 reporter -4 and RAD52 anneal inh 0.
CCN1CCN(c2cc(C)c3cc(NC(=S)N4CCCC4)ccc3n2)CC1 was read as PAX8 reporter 8, FN deposition inh 3 and RAD52 anneal inh 25.
For Cc1ccc(-c2nc(-c3ccccn3)no2)cc1 the results were RAD54 branch -2.
`Brc1ccccc1CN1CCN(Cc2c[nH]c3ccccc23)CC1` gave PAX8 reporter 63*, FN deposition inh 14 and RAD52 anneal inh -3.
